KSHV LANA nucl – inhibitors of KSHV LANA-nucleosome binding, primary screen, biochemical, fluorescence polarization, FITC-LANA1-23, chicken nucleosomes. FITC-LANA1-23 / chicken nucleosome fluorescence polarization; active compounds read low. z-score (concentration not given with the values). 51,000 compounds, 0.3% hits;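 active = both repeat wells score below -2 in polarization z-score versus plate sample wells, excluding overly bright wells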
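Assay system: FITC-LANA peptide and chicken nucleosomes; input: 240 nM purified chicken nucleosomes (480 nM peptide binding sites), final; also added: 50 nM FITC-LANA1-23 probe; medium: TEN-BT buffer, pH 7.5; doses: pin-transferred compound, 100 nL; times: 10–45 min, room temperature; technique: fluorescence polarization; replication: duplicates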
BasE inh – BasE siderophore enzyme inhibitors, primary screen, biochemical, Acinetobacter baumannii ATCC 17978, fluorescence polarization; purified BasE, fluorescence polarization binding displacement; AID 485350, 2010; inhibition, % (test concentration not listed); 84,000 compounds, 0.1% hits; in the data active = inhibition above about 25%, passing the limit was not always enough;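 also: 0% = negative plate control signal and 100% = positive plate control signal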
The depositor's hits bear a star; . = no result given. Only a selection was taken, and hits are over-represented in it overall.

SMILES	KSHV LANA nucl	BasE inh
COCc1cc(C)nc(SCC(=O)c2ccc(O)c(O)c2)c1C#N	.	37*
CCN(C(=S)NC(=O)c1ccco1)c1cccc2ccccc12	.	-3
CC(C)(C)NC(=O)CN1CCN(Cc2c(O)c(C(=O)N3CCOCC3)cc3ccccc23)CC1	.	-4
CCN(CC)c1ccc2cc(C(N)=O)c(=Nc3cccc(C)c3)oc2c1	.	7
Nc1ccc2c(c1)CCC2=O	0.82	2
CN1CCN(c2nc(C#N)c(C#N)nc2C(C#N)=C2Nc3ccccc3N2)CC1	-1.6	1
O=C1CCC(=O)N1CCSSCCN1C(=O)CCC1=O	-0.67	1
CN(Cc1cccs1)C(=O)[C@H](Cc1ccccc1)NC(=O)c1ccco1	.	3
CC(C)CC1C2CN(Cc3ccccc3)CC=C2C(C#N)=C(N)C1(C#N)C#N (stereo not given)	-1.5	15
COc1cccc2c1C(=O)c1c(O)c3c(c(O)c1C2=O)C[C@@](O)(C(C)=O)C[C@@H]3O[C@H]1C[C@H](N)[C@H](O)[C@H](C)O1	-8.3*	.
CC1=CCC2C(=O)N(C3CCCCC3)C(=O)C2C1 (stereo not given)	1	-2
O=C1CCCC2=C1Sc1ccccc1N2	-2.7*	13
O=C1CC(=O)c2ccc3c4c(ccc1c24)C(=O)CC3=O	-0.28	27*
COc1cccc2c1C(=O)c1c(O)c3c(c(O)c1C2=O)C[C@@](O)(C(=O)CO)C[C@@H]3O[C@H]1C[C@H](N)[C@@H](O)[C@H](C)O1	-11	.
CC(=O)NN=C1CCCCCCC1	-0.64	0
O=C(O)C1CCCCN1Cc1ccco1 (stereo not given)	0.34	3
CCCn1c(=O)n(C)c(=O)c2c(SCC(=O)NCC3CCCO3)nc(C(C)(C)C)nc21 (stereo not given)	.	3
CNC(=S)NCc1ccc(-c2csnn2)cc1	.	-1
CCN1/C(=C(\C#N)c2nc(C#N)c(C#N)nc2N2CCOCC2)Nc2ccccc21	-3.2*	1
C/C(=N\NC(=O)c1ccc(O)cc1)c1ccc(S(=O)(=O)NCc2ccco2)cc1	.	29*
COc1ccc(Nc2cc(N3CCCC3)ncn2)cc1	0.26	1
O=C1CCCC2=C1C(c1cccc(Br)c1)Nc1ccccc1N2 (stereo not given)	.	-2
O=C(CSc1n[nH]c(=O)[nH]c1=O)Nc1ccccc1C(=O)c1ccccc1	.	38*
C#CCOC(=O)Nc1cnc(N(C)C)c(C(F)(F)F)c1	0.69	2
Cc1nc(SCC(=O)NC2CCCC2)[nH]c(=O)c1Cc1ccccc1	1.3	1
SMILES	KSHV LANA nucl	BasE inh
CCCCn1c(=O)[nH]c2nc3cc(N=Cc4c(O)n(C)c(=O)n(C)c4=O)ccc3nc2c1=O	-0.49	3
CCOc1cc2[nH]c(=O)n(CC3CCC(C(=O)NCCC(C)C)CC3)c(=O)c2cc1OCC (stereo not given)	-0.78	-1
C[n+]1cccc2ccc(O)cc21	-6.7*	20
CCN(C(=O)c1cccc(Cl)c1)C1CCCCC1	0.75	0
Cn1c(SCC(=O)NN)nc2ccccc21	.	1
Cc1csc(=O)n1CC(=O)OCc1nnc(-c2ccc(Cl)cc2)o1	.	0
N#CCCN(/N=C/c1ccccc1)C1=NS(=O)(=O)c2ccccc21	.	3
CC(C)c1ccc(C2=CC(=O)C=CC2=O)cc1	0.66	2
CCN1C=CC2=C(C#N)C(N)C(C#N)(C#N)C(c3cccs3)C2C1 (stereo not given)	-6.3*	16
Nc1cc(=O)[nH]c(SC(C(=O)N2CCCC2)c2ccccc2)n1 (stereo not given)	.	0
Cc1ccccc1OCC1=NN2C(=N)/C(=C/c3ccc(N(C)C)cc3)C(=O)N=C2S1	-4.8*	11
CCN(CC)CCSc1nc2ccc(OC)cc2[nH]1	0.34	4
O=C(Oc1ccc(Oc2ccccc2)cc1)N1CCC(OC(=O)n2ccnc2)CC1	.	0
CN(C)c1ccc2c(c1)S(=O)(=O)c1cc(N(C)C)ccc1C2=O	-4*	33
Cc1cc(C(=O)NCC(C)c2ccccc2)n[nH]1 (stereo not given)	-2.2*	0
COc1cccc(C(=O)N2CCN(c3ccccc3)CC2)c1	.	3
CC(C)(C)CC(C)(C)NC(=O)Nc1cccc(Cl)c1	-2*	2
O=C1C=CC(=O)c2c(Cl)ccc(Cl)c21	-0.036	80*
O=C(c1ccc(O)cc1)c1ccc(O)cc1O	0.21	31*
COc1ccc(N2CCN(C(=O)c3ccc(-n4cnnc4)cc3Cl)CC2)cc1	-2*	3
CN1CCN(C(=O)CCc2nc3ccccc3n2-c2ccccc2)CC1	.	-5
COc1cc(/C=C/C(=O)OCC(=O)Nc2cccc(F)c2)ccc1O	.	1
Cc1cccc(C=Nc2ccc3[nH]ncc3c2)c1O	0.39	-3
CCN(CC)c1ccc(/C=N/N(CCC#N)C2=NS(=O)(=O)c3ccccc32)cc1	-8.4*	11
Nc1ccc2nsnc2c1	-3.1*	26
SMILES	KSHV LANA nucl	BasE inh
Cc1ccc(C2(c3ccc(C)o3)CCCCC2)o1	0.36	5
O=C(CCc1nc2ccccc2c(=O)[nH]1)Nc1ccc(F)cc1	.	14
O=C(CSc1n[nH]c(=O)[nH]c1=O)Nc1ccc(Br)cc1Br	.	-1
C/C(=N\NC(=S)NC1CCCCC1)c1ccc(S(=O)(=O)NCc2ccco2)cc1	.	-1
COc1ccc(OC)c(/C=c2\sc3nc4ccccc4n3c2=O)c1	-1.6	2
O=c1[nH]c2c(s1)C=Nc1cc3ccccc3cc1N2	-2.3*	23
CC(=O)NC12CC3CC(C1)CC(C(=O)OCC(=O)Nc1ccccc1C(=O)NC1CC1)(C3)C2	.	0
O=C(O)CCNS(=O)(=O)c1ccccc1C(F)(F)F	.	0
C1CNCCN1	1.5	-2
C/C(Cn1nnc2ccccc21)=N/OC(=O)c1c(F)cccc1F	0.5	53*
COc1ccc(NS(=O)(=O)c2coc(C(N)=O)c2)cc1	3	0
COc1ccccc1N(CC(N)=O)S(=O)(=O)c1ccccc1	0.32	0
CN1c2ccccc2C(=O)/C(=N\Nc2ccccc2Cl)S1(=O)=O	-2.4*	-1
O=C1c2c(O)ccc(O)c2C(=O)c2c(NCCNCCO)ccc(NCCNCCO)c21	-9.1*	1
Cc1ccn(C(=O)COc2ccc(Cl)cc2)n1	-0.028	1
CC(=O)Nc1ccc(N/C(C)=C/C(=O)c2cccnc2)cc1	-0.39	39*
OCCNC(=S)NC1CCCC1	.	1
O=C(NCc1csc(-c2cccs2)n1)c1ccsc1	2.5	-4
CN1CCC(NC(=O)c2cccc(C(F)(F)F)c2)CC1	.	0
CCOC(=O)CSc1nnc(CNc2ccc(C)cc2C)n1-c1ccccc1	0.8	0
C1COCCNCCOCCN1	-2.6*	-2
CCC1Oc2ccc(C)cc2N(Cc2ccc(F)cc2)C1=O (stereo not given)	0.35	4
Cn1nc(CC(=O)Nc2ccc(-c3nnc4n3CCCCC4)cc2)c2ccccc2c1=O	.	-6
Cn1c(SCc2ccccc2Cl)nnc1-c1oc2nc(-c3ccccc3)cc(-c3ccco3)c2c1N	-0.26	-7
Cc1ccccc1OCC1=NN2C(=N)/C(=C\c3ccc(SCc4ccco4)o3)C(=O)N=C2S1	3.1	-3

Screens as filed in PubChem.
